Experimental findings from ChEMBL document CHEMBL1132544, “Synthesis and biological evaluation of novel prodrugs of anthracyclines for selective activation by the tumor-associated protease plasmin” (1999) are described below.

The structures appear in SMILES notation. Converted amounts (≈) assume the structure as drawn.

Format in all cases: functional
Experiment [1] in a line: Cytotoxicity against M19 tumor cell line. To be noted: Homo sapiens; read-out: ID50 (the source's name). In a few lines: (§1)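 Seven human tumour lines, continuous exposure to (pro)drug for 5 days, antiproliferative effect read by microculture sulforhodamine B (SRB) assay. ID50 = concentration giving 50% inhibition of cell growth relative to untreated control cultures, in ng/mL.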

Experiment [2] deals with A498. The experiment is described as follows: Cytotoxicity against A 498 tumor cell line. To be noted: Homo sapiens, read-out: ID50 (the source's name). In a few lines: as §1
Experiment [3] concerns IGROV-1. The experiment can be described thus: Cytotoxicity against IGROV tumor cell line. To be noted: Homo sapiens, read-out: ID50 (the source's name). In a few lines:
as §1

Experiment [4] has as its system MCF7. The experiment can be described thus: Cytotoxicity against MCF-7 tumor cell line. The note with it: Homo sapiens, read-out: ID50 (the source's name). A digest of the protocol: as §1
Experiment [5] has as its system EVSA-T. The experiment is described as follows: Cytotoxicity against EVSA-T tumor cell line. The note with it: Homo sapiens, read-out: ID50 (the source's name). A digest of the protocol:
as §1

Experiment [6] deals with WiDr. The experiment can be described thus: Cytotoxicity against WIDR tumor cell line. To be noted: Homo sapiens, read-out: ID50 (the source's name). In a few lines:
as §1

Experiment [7] concerns NCI-H226. The experiment can be described thus: Cytotoxicity against H 226 tumor cell line. To be noted: Homo sapiens, read-out: ID50 (the source's name). A digest of the protocol:
as §1

As for `COc1cccc2c1C(=O)c1c(O)c3c(c(O)c1C2=O)C[C@@](O)(C(=O)CO)C[C@@H]3OC1CC(NC(=O)OCc2ccc(NC(=O)[C@H](CCCCN)NC(=O)[C@H](Cc3ccccc3)NC(=O)[C@@H](C)N)cc2)C(O)C(C)O1.Cl.Cl` (stereo partly drawn), the IC50 in experiment [1] came to 0.437 µg/mL; in experiment [2], 0.473 µg/mL; in experiment [3], 0.59 µg/mL; in experiment [4], 0.176 µg/mL; in experiment [5], 0.141 µg/mL; in experiment [6] it was 0.413 µg/mL. In addition, the IC50 in experiment [7] is 0.896 µg/mL.

With `COc1cccc2c1C(=O)c1c(O)c3c(c(O)c1C2=O)C[C@@](O)(C(C)=O)C[C@@H]3OC1CC(NC(=O)OCc2ccc(NC(=O)[C@H](CCCCN)NC(=O)[C@H](Cc3ccccc3)NC(=O)[C@@H](C)N)cc2)C(O)C(C)O1.Cl.Cl` (stereo partly drawn), the IC50 stood at 1.58 µg/mL in experiment [1]; 1.16 µg/mL in experiment [2]; 0.225 µg/mL in experiment [3]; 1.21 µg/mL in experiment [4]; 1.2 µg/mL in experiment [5]; 2.15 µg/mL in experiment [6]. Also, in experiment [7], the IC50 was determined as 1.7 µg/mL.

In the case of `COc1cccc2c1C(=O)c1c(O)c3c(c(O)c1C2=O)C[C@@](O)(C(C)=O)C[C@@H]3O[C@H]1C[C@H](N)[C@H](O)[C@H](C)O1` [DAUNORUBICIN], the IC50 in experiment [1] came out at 0.309 µg/mL (≈ 0.586 µM); in experiment [2], 0.487 µg/mL (≈ 0.923 µM); in experiment [3] it was 0.113 µg/mL (≈ 0.214 µM); in experiment [4], 0.329 µg/mL (≈ 0.624 µM); in experiment [5], 0.048 µg/mL (≈ 0.091 µM); in experiment [6], 0.038 µg/mL (≈ 0.072 µM). For the same compound, the IC50 in experiment [7] was 0.243 µg/mL (≈ 0.461 µM).

As for `COc1cccc2c1C(=O)c1c(O)c3c(c(O)c1C2=O)C[C@@](O)(C(=O)CO)C[C@@H]3O[C@H]1C[C@H](N)[C@H](O)[C@H](C)O1` [DOXORUBICIN], the IC50 came to 0.016 µg/mL (≈ 0.0294 µM) in experiment [1]; 0.09 µg/mL (≈ 0.166 µM) in experiment [2]; 0.06 µg/mL (≈ 0.11 µM) in experiment [3]; 0.01 µg/mL (≈ 0.0184 µM) in experiment [4]; 0.008 µg/mL (≈ 0.0147 µM) in experiment [5]; 0.011 µg/mL (≈ 0.0202 µM) in experiment [6]. The IC50 in experiment [7] was found to be 0.199 µg/mL (≈ 0.366 µM).
